The record followed here is ChEMBL document CHEMBL1154229 (Bioorg Med Chem Lett, 2009).

By IC50 is commonly meant the concentration that inhibits the measured activity by half. By bioavailability is commonly meant the share of a dose that reaches the circulation, judged against a reference dose that is usually intravenous. Higher therefore signals much systemic uptake. A word on the half-life: it is the time needed for the level to fall by half in the phase considered. A low value points to fast loss.

The source made the active and inactive calls.

One data set addresses Cytochrome P450 3A4 (Homo sapiens, UniProt P08684). The experiment in a line: Inhibition of CYP3A4. It is filed as ADME.
Data set [1] can be described thus: Volume of distribution at steady state in rat at 1 mg/kg, iv and 2 mg/kg, po. As to conditions: in vivo, read-out: Vdss. The data set is classed as ADME, organism-based. In short, it runs like this:
(§1)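 Rats dosed IV at 1 mg/kg (n = 2) and PO at 2 mg/kg (n = 3). Blood drug levels measured by LC/MS/MS after protein precipitation with acetonitrile.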

For the next data set, the target named is CYP2D6 (Homo sapiens, UniProt P10635). The data set is described as follows: (§2) Inhibition of CYP2D6. It is filed as ADME.
Data set [2] concerns the target Sodium channel protein type 5 subunit alpha (Homo sapiens, UniProt Q14524). The data set is described as follows: Inhibition of Nav1.5 channel.
Data set [3] can be described thus: Clearance in rat at 1 mg/kg, iv and 2 mg/kg, po. It is filed as ADME, organism-based. As to conditions: in vivo. The essentials:
as §1

Data set [4] can be described thus: Inhibition of potassium channel IKr.
Data set [5] addresses T1, Bifunctional epoxide hydrolase 2 (Homo sapiens, UniProt P34913).
T1 sequence (P34913 whole entry): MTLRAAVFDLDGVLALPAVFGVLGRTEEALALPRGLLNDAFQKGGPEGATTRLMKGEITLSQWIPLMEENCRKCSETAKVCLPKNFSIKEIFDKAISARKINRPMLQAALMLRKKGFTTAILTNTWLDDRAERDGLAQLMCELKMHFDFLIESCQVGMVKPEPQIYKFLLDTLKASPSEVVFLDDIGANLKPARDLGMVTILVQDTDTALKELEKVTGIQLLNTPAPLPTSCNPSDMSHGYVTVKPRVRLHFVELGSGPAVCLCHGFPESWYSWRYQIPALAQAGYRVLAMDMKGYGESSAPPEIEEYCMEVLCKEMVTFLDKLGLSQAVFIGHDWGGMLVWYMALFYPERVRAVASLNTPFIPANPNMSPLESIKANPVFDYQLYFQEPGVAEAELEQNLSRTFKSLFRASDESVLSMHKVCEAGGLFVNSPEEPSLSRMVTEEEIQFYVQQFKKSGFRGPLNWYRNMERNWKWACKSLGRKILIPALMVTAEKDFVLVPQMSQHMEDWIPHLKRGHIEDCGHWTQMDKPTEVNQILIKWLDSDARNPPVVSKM
The experiment in a line: Inhibition of human soluble epoxide hydrolase in HEK293 cells assessed as DHET production. It is filed as cell-based. The essentials: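 Whole-cell 14,15-DHET production assay in HEK293 cells, run with or without 10% human serum. Values come from one or two experiments, each in triplicate, with repeats within 20%.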

Data set [6] deals with T2, Bifunctional epoxide hydrolase 2 (Rattus norvegicus, UniProt P80299).
T2 sequence (P80299 whole entry): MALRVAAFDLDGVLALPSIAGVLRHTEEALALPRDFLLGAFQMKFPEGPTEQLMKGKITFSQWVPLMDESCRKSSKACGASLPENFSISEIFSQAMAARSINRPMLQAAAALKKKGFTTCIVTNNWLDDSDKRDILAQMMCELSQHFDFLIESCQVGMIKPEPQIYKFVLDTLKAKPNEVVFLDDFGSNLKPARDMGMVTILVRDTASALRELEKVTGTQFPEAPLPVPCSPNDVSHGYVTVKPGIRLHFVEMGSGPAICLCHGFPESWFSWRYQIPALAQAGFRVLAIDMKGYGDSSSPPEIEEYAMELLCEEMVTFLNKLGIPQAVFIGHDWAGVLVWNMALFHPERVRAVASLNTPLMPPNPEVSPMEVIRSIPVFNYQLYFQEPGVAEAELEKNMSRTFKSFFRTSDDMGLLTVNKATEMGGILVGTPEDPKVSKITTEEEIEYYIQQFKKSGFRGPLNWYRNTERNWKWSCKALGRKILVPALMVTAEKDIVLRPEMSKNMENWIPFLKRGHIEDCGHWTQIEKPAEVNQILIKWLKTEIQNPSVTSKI
The data set is described as follows: Inhibition of rat soluble epoxide hydrolase.

Data set [7] is described as follows: Bioavailability in rat at 1 mg/kg, iv and 2 mg/kg, po. The data set is classed as ADME, organism-based. As to conditions: in vivo. In short, it runs like this:
as §1

Another data set addresses Cytochrome P450 2C9 (Homo sapiens, UniProt P11712). The experiment in a line: Inhibition of CYP2C9. It is filed as ADME.
Data set [8] in a line: Half life in rat at 1 mg/kg, iv and 2 mg/kg, po. The data set is classed as ADME, organism-based. The conditions noted are these: in vivo. The essentials: as §1
In data set [9] the target is T1, Bifunctional epoxide hydrolase 2. The data set is described as follows: Inhibition of human soluble epoxide hydrolase.
A further data set has as its target L-type calcium channel. The data set is described as follows: Inhibition of calcium channel diltiazem binding site.
The next data set concerns the target T3, Epoxide hydrolase 1 (Homo sapiens, UniProt P07099).
T3 sequence (P07099 whole entry): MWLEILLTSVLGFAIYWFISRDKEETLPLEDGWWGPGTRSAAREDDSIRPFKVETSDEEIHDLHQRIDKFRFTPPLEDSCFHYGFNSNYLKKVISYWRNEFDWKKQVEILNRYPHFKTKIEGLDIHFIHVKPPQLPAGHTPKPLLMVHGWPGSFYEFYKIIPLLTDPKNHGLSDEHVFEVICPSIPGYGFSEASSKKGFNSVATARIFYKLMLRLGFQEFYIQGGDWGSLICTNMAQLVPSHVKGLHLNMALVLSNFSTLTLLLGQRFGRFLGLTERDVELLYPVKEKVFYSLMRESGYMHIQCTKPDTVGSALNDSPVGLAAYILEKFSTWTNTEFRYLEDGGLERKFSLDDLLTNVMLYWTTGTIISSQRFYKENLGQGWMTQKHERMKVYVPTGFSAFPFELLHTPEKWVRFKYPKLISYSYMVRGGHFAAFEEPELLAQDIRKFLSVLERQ
The experiment in a line: Inhibition of human microsomal epoxide hydrolase. The essentials:
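Human mEH used as the counterscreen enzyme. Values come from one or two experiments, each in triplicate, with repeats within 20%.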

Data set [10] deals with Rattus norvegicus. The experiment in a line: Antihypertensive activity in spontaneously hypertensive rat assessed as change in systolic blood pressure at 50 mg/kg, po up to 8 hrs by telemetry method. The data set is classed as functional, organism-based. Further details: dose 50 mg/kg. As to conditions: Artery. In short, it runs like this:
(§3)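 Spontaneously hypertensive rats dosed orally at 50 mpk. Systolic and diastolic blood pressure, heart rate and pulse pressure recorded by telemetry over 8 h post dose.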

Data set [11] concerns Rattus norvegicus. The data set is described as follows: Antihypertensive activity in spontaneously hypertensive rat assessed as change in diastolic blood pressure at 50 mg/kg, po up to 8 hrs by telemetry method. It is filed as functional, organism-based. Also on record: dose 50 mg/kg. The conditions noted are these: Artery. The essentials:
as §3

In another data set the target is Cytochrome P450 2D6 (Homo sapiens, UniProt P10635). The description is as §2. It is filed as ADME.
The target of the next data set is T4, Cytochrome P450 2C8 (Homo sapiens, UniProt P10632).
T4 sequence (P10632 whole entry): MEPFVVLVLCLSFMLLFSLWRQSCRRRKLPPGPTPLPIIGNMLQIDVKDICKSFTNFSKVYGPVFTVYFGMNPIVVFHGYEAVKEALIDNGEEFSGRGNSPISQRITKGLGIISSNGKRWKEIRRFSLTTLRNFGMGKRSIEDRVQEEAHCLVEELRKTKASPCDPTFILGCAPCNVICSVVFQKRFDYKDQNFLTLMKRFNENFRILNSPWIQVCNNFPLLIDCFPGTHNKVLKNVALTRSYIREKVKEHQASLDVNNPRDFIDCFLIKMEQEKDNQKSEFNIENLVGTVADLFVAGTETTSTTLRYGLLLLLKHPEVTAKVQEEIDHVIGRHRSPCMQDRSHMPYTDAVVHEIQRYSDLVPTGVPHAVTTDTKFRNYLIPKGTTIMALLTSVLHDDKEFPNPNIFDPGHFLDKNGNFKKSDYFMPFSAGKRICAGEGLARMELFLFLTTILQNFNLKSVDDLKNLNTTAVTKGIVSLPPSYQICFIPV
The data set is described as follows: Inhibition of CYP2C8. It is filed as ADME.

CYP2D6, sequence (P10635 whole entry): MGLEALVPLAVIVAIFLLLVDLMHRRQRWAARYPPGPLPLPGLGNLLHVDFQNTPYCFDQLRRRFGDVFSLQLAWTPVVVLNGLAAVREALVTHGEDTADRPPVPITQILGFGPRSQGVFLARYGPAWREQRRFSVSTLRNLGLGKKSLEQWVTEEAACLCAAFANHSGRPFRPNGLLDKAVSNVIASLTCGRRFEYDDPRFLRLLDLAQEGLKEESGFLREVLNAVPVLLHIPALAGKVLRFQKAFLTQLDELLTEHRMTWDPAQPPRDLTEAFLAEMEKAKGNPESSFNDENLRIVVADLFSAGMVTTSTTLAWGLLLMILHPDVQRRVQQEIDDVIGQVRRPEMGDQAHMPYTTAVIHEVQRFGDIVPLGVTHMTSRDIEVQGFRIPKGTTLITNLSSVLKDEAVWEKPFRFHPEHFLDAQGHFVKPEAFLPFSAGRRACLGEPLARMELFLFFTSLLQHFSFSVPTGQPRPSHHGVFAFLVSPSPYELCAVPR
Cytochrome P450 3A4, sequence (P08684 whole entry): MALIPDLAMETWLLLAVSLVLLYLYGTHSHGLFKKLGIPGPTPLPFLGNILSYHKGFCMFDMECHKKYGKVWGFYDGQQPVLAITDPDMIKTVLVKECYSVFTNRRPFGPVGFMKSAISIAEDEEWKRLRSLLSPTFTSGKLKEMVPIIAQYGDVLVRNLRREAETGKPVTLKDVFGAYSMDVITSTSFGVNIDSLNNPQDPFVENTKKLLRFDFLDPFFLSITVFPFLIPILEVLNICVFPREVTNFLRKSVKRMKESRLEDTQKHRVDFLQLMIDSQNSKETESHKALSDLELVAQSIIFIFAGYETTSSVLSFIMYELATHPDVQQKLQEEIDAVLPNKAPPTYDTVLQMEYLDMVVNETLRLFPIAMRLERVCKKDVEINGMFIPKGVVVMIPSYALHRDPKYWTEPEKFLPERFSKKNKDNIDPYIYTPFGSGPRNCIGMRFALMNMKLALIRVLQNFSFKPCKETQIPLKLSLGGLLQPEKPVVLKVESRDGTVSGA
Cytochrome P450 2C9, sequence (P11712 whole entry): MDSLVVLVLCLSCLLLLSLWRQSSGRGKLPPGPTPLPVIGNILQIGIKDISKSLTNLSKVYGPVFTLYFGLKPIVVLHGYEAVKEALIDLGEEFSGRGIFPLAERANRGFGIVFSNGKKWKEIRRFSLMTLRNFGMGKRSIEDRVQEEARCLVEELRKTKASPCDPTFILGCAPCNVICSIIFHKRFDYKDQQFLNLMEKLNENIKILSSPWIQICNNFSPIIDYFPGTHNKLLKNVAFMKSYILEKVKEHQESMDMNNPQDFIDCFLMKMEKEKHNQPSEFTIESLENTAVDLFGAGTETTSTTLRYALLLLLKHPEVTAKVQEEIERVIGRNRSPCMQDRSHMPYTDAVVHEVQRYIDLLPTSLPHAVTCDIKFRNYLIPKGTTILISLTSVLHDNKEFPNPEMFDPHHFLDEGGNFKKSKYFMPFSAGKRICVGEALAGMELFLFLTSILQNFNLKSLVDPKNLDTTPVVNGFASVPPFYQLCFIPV
Sodium channel protein type 5 subunit alpha, sequence (Q14524 whole entry): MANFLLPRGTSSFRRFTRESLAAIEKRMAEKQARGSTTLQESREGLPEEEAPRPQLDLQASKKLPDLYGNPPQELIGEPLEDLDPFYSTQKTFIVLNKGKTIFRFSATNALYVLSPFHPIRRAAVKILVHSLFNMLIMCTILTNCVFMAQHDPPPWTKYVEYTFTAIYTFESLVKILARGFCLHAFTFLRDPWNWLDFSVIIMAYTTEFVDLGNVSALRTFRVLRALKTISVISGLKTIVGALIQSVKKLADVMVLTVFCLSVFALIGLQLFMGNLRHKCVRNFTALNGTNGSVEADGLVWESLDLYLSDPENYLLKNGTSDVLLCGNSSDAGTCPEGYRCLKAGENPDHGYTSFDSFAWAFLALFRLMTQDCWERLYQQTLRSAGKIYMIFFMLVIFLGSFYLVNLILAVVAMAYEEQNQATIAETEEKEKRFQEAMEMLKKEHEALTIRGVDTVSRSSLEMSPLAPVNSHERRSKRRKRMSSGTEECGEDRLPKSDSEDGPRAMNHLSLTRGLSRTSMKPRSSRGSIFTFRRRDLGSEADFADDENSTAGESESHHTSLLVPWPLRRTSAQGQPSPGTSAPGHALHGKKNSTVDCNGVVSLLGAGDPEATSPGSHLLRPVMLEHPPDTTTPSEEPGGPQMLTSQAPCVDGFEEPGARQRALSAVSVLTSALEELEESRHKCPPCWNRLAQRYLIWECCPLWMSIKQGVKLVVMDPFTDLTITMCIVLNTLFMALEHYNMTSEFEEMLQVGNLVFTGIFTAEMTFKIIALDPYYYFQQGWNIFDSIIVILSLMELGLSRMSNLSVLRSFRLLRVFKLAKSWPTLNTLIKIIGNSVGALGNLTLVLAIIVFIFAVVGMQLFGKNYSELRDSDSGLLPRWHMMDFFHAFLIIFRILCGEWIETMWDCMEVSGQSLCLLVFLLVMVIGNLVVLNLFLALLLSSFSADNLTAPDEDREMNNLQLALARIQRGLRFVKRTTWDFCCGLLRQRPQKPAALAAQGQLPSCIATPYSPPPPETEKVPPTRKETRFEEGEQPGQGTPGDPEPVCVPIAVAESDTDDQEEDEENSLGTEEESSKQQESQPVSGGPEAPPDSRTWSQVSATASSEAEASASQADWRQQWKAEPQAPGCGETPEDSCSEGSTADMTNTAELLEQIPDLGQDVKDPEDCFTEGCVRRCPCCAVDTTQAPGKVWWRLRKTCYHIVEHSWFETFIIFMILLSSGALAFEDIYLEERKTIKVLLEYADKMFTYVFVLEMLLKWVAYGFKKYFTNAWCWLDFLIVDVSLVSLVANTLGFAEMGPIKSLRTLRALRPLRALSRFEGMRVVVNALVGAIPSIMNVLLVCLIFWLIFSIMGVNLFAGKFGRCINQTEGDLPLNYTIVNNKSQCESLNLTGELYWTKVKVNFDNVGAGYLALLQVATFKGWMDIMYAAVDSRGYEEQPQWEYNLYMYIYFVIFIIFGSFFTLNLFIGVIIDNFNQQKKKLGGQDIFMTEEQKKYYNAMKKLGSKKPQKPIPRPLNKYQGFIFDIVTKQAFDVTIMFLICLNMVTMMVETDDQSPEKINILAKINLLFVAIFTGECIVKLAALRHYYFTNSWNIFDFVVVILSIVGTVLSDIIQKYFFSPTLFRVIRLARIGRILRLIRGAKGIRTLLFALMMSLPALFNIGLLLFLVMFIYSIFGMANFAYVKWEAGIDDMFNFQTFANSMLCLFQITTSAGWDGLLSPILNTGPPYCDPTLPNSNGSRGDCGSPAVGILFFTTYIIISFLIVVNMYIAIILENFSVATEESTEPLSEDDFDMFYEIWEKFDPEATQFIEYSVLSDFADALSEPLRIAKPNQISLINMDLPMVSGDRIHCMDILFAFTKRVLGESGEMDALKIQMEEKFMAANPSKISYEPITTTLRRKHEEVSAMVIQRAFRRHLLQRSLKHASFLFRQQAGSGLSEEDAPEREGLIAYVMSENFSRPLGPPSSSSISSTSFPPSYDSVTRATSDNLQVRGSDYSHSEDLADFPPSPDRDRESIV
Cytochrome P450 2D6, sequence (P10635 whole entry): as the sequence (P10635 whole entry) above

For `CN(C)CCC1(c2ccccc2)CCCN(C(=O)Nc2ccc(Cl)cc2)C1` (stereo unspecified), the half-inhibitory concentration (IC50) on Cytochrome P450 3A4 was less than 10000 nM; against CYP2D6, less than 10000 nM; in data set [2], greater than 10000 nM; in data set [4], 300 nM; in data set [5] it was 1.3 nM; in data set [6] it was 119 nM. Besides, the IC50 against Cytochrome P450 2C9 was greater than 10000 nM; in data set [9], 12 nM; at L-type calcium channel, 100 nM; against Epoxide hydrolase 1, greater than 100000 nM. Also, the Vd in data set [1] stood at 1.4 L/kg. The clearance in data set [3] came to 59 mL/min/kg. This molecule yielded a bioavailability in [7] of 52%. The same molecule had a half-life in data set [8] of 39.6 min.
With `CC1(c2ccccc2)CCCN(C(=O)NCCc2ccc3nc[nH]c3c2)C1` (stereo unspecified), the IC50 against Cytochrome P450 3A4 was greater than 10000 nM; at CYP2D6, less than 10000 nM; in data set [4] it was 13000 nM; in data set [5], 13 nM; in data set [6], 26 nM; against Cytochrome P450 2C9, less than 10000 nM. For the same molecule, the IC50 was 29 nM in data set [9] and greater than 100000 nM at Epoxide hydrolase 1.
Turning to `O=C(O)CCC1(c2ccccc2)CCCN(C(=O)Nc2ccc(Cl)cc2)C1` (stereo in doubt) [listing 1 of 2 here], the outcome in the data set with Rattus norvegicus [10] and in the data set with Rattus norvegicus [11] was inactive.
Turning to `CC1(c2ccccc2)CCCN(C(=O)NCCc2ccc(Cl)cc2)C1` (stereo unspecified), the IC50 was less than 10000 nM on Cytochrome P450 3A4; less than 10000 nM against CYP2D6; 9000 nM in data set [4]; 5 nM in data set [6]; greater than 10000 nM against Cytochrome P450 2C9; 1 nM in data set [9]. Moreover, the IC50 on L-type calcium channel came to 2000 nM; at Epoxide hydrolase 1 it was 54000 nM.
Consider `O=C(O)CCC1(c2ccccc2)CCCN(C(=O)Nc2ccc(Cl)cc2)C1` (stereo in doubt) [listing 2 of 2 here], for which the IC50 on Cytochrome P450 3A4 was greater than 100000 nM; on Cytochrome P450 2D6, greater than 100000 nM; in data set [2], greater than 10000 nM; on Cytochrome P450 2C8, 65000 nM; in [5], 2 nM; in data set [6] it was 69 nM. Further, the IC50 at Cytochrome P450 2C9 is greater than 100000 nM; in [9], 5 nM; against Epoxide hydrolase 1, greater than 100000 nM.
